{
  "source": "ChEMBL document CHEMBL1125740",
  "about": "“Heterocyclic quinones. 17. A new in vivo active antineoplastic drug: 6,7-bis(1-aziridinyl)-4-[[3-(N,N-dimethylamino)propyl]amino]-5,8- quinazolinedione” (J Med Chem, 1991)",
  "key": {"[1]": {"system": "P388", "experiment": "Compound was evaluated in vivo for antitumor activity after intraperitoneal administration against P388 (1313) for mortality range at an optimal dose of 1 mg/kg/injection", "assay_type": "functional, Mus musculus"}, "[2]": {"experiment": "Compound was evaluated in vivo for antitumor activity against mammary adenocarcinoma 16/C after injecting the compound intravenously for change in body weight.", "assay_type": "functional, Mus musculus", "summary_of_the_method": "(§1)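 30-60 mg tumor fragments implanted sc by trocar on day 0 into C57Bl/6-derived hosts (B16) or C3H/He-derived hosts (16/C). Drug given iv on days 6, 9 and 13 (B16) or 6, 9 and 12 (16/C), 10 mice per group. Tumors measured by caliper. T/C % taken from median tumor burden of treated vs control groups on day 15 (B16) or day 14 (16/C). Body weight change per mouse recorded at nadir.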"}, "[3]": {"experiment": "Compound was evaluated in vivo for antitumor activity against mammary adenocarcinoma 16/C after injecting the compound intravenously for total dose.", "assay_type": "functional, Mus musculus", "summary_of_the_method": "as §1"}, "[4]": {"system": "P388", "experiment": "Compound was evaluated in vivo for antitumor activity after intraperitoneal administration against P388 (1303) for total dose at an optimal dose of 0.75 mg/kg/injection", "assay_type": "functional, Mus musculus"}, "[5]": {"system": "L1210", "experiment": "Compound was evaluated in vivo for antitumor activity after intraperitoneal administration against L1210(935) for tumor free survivors at an optimal dose of 1 mg/kg/injection at 1 day schedule.", "assay_type": "functional, Mus musculus", "summary_of_the_method": "(§2)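 L1210 leukemia, maintained in DBA/2 mice, was given ip as 10⁵ cells on day 0 to F1 hybrid or strain-of-origin mice over 18 g, in groups of 8. Dosing was ip from day 1, and mortality was checked daily. Median day of death counts dying mice only. %ILS = 100×(treated − control median day of death)/control median. Tumor-free survivors were counted on day 60. Weight change is g/mouse at nadir.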"}, "[6]": {"system": "L1210", "experiment": "Compound was evaluated in vivo for antitumor activity after intraperitoneal administration against L1210(935)for % increase in life span at an optimal dose of 0.1 mg/kg/injection at 1-4 day schedule.", "assay_type": "functional", "settings": "Mus musculus, L1210, ip", "summary_of_the_method": "as §2"}, "[7]": {"system": "L1210", "experiment": "Compound was evaluated in vivo for antitumor activity after intraperitoneal administration against L1210(935) for tumor free survivors at an optimal dose of 0.5 mg/kg/injection at 1 day schedule.", "assay_type": "functional, Mus musculus", "summary_of_the_method": "as §2"}, "[8]": {"system": "P388", "experiment": "Compound was evaluated in vivo for antitumor activity after intraperitoneal administration against P388/L-PAM(14) for total dose at an optimal dose of 0.1 mg/kg/injection at 1,2,3,4 day schedule.", "assay_type": "functional, Mus musculus"}, "[9]": {"system": "P388", "experiment": "Compound was evaluated in vivo for antitumor activity after intraperitoneal administration against P388 (1313) for tumor free survivors at an optimal dose of 0.25 mg/kg/injection", "assay_type": "functional, Mus musculus"}, "[10]": {"system": "L1210", "experiment": "Compound was evaluated in vivo for antitumor activity after intraperitoneal administration against L1210(935)for % increase in life span at an optimal dose of 0.125 mg/kg/injection at 1,4,7,11day schedule.", "assay_type": "functional", "settings": "Mus musculus, L1210, ip", "summary_of_the_method": "as §2"}, "[11]": {"experiment": "Compound was evaluated in vivo for antitumor activity against Lewis Lung cercinoma after injecting the compound intravenously for optimal dose", "assay_type": "functional, Mus musculus", "summary_of_the_method": "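Lewis lung carcinoma: 10^6 cells implanted im into C57Bl/6-derived hosts. Drug given iv on days 5, 9 and 13, 10 mice per group. Median tumor burden and weight nadir recorded. Survivors were killed on day 19, and their lungs were fixed in Fekete solution so that macroscopic metastases could be counted.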"}, "[12]": {"system": "B16", "experiment": "Compound was evaluated in vivo for antitumor activity against B16 melanoma after injecting the compound intravenously for toxicity related death.", "assay_type": "functional, Mus musculus", "summary_of_the_method": "as §1"}, "[13]": {"system": "L1210", "experiment": "Compound was evaluated in vivo for antitumor activity after intraperitoneal administration against L1210(935) for mortality range at an optimal dose of 0.125 mg/kg/injection at 1,4,7,11day schedule.", "assay_type": "functional, Mus musculus", "summary_of_the_method": "as §2"}, "[14]": {"system": "P388", "experiment": "Compound was evaluated in vivo for antitumor activity after intraperitoneal administration against P388 (1303) for tumor free survivors at an optimal dose of 0.75 mg/kg/injection on day 60", "assay_type": "functional, Mus musculus"}, "[15]": {"system": "P388", "experiment": "Compound was evaluated in vivo for antitumor activity after intraperitoneal administration against P388/L-PAM(14) for % increase in life span at an optimal dose of 0.125 mg/kg/injection at 1,4,7,11 day schedule.", "assay_type": "functional", "settings": "Mus musculus, P388, ip"}, "[16]": {"system": "P388", "experiment": "Compound was evaluated in vivo for antitumor activity after intraperitoneal administration against P388/L-PAM(14) for tumor free survivors at an optimal dose of 1 mg/kg/injection", "assay_type": "functional, Mus musculus"}, "[17]": {"system": "L1210", "experiment": "Compound was evaluated in vivo for antitumor activity after intraperitoneal administration against L1210(935) for mortality range at an optimal dose of 0.5 mg/kg/injection at 1 day schedule.", "assay_type": "functional, Mus musculus", "summary_of_the_method": "as §2"}, "[18]": {"system": "L1210", "experiment": "Compound was evaluated in vivo for antitumor activity after intraperitoneal administration against L1210(935) for median day of death at an optimal dose of 0.25 mg/kg/injection at 1,4,7,11day schedule.", "assay_type": "functional, Mus musculus", "summary_of_the_method": "as §2"}, "[19]": {"system": "P388", "experiment": "Compound was evaluated in vivo for antitumor activity after intraperitoneal administration against P388/L-PAM(14) for % increase in life span at an optimal dose of 0.5 mg/kg/injection at 1,4,7,11 day schedule.", "assay_type": "functional", "settings": "Mus musculus, P388, ip"}, "[20]": {"system": "P388", "experiment": "Compound was evaluated in vivo for antitumor activity after intraperitoneal administration against P388/L-PAM(14) for tumor free survivors at an optimal dose of 0.125 mg/kg/injection at 1,4,7,11 day schedule.", "assay_type": "functional, Mus musculus"}, "[21]": {"system": "M5076", "experiment": "Compound was evaluated in vivo for antitumor activity against M5076 after injecting the compound intravenously for median tumor burden", "assay_type": "functional, Mus musculus"}, "[22]": {"system": "P388", "experiment": "Compound was evaluated in vivo for antitumor activity after intraperitoneal administration against P388/L-PAM(14) for mortality range at an optimal dose of 0.5 mg/kg/injection at one day schedule.", "assay_type": "functional, Mus musculus"}, "[23]": {"system": "B16", "experiment": "Compound was evaluated in vivo for antitumor activity against B16 melanoma 2 after injecting the compound intravenously for toxicity related death.", "assay_type": "functional, Mus musculus"}, "[24]": {"system": "P388", "experiment": "Compound was evaluated in vivo for antitumor activity after intraperitoneal administration against P388 (1313) for mortality range at an optimal dose of 0.4 mg/kg/injection", "assay_type": "functional, Mus musculus"}, "[25]": {"system": "L1210", "experiment": "Compound was evaluated in vivo for antitumor activity after intraperitoneal administration against L1210(935) for median day of death at an optimal dose of 0.5 mg/kg/injection at 1,4,7,11day schedule.", "assay_type": "functional, Mus musculus", "summary_of_the_method": "as §2"}, "[26]": {"experiment": "Compound was evaluated in vivo for antitumor activity against Glasgow osteogenic sarcoma after injecting the compound intravenously for total dose.", "assay_type": "functional, Mus musculus", "summary_of_the_method": "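Glasgow osteogenic sarcoma in C57Bl/6-derived hosts: 30-60 mg fragments implanted sc by trocar on day 0. Drug given iv on days 3, 6 and 9, 7 mice per group. Tumors measured by caliper. Median tumor burden recorded on day 10. Body weight change per mouse recorded at nadir. Toxicity-related deaths counted.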"}, "[27]": {"system": "P388", "experiment": "Compound was evaluated in vivo for antitumor activity after intraperitoneal administration against P388/L-PAM(14) for % increase in life span at an optimal dose of 0.5 mg/kg/injection at one day schedule.", "assay_type": "functional", "settings": "Mus musculus, P388, ip, 24 h"}, "[28]": {"system": "P388", "experiment": "Compound was evaluated in vivo for antitumor activity after intraperitoneal administration against P388 (1313) for total dose at an optimal dose of 0.5 mg/kg/injection", "assay_type": "functional, Mus musculus"}, "[29]": {"system": "B16", "experiment": "Compound was evaluated in vivo for antitumor activity against B16 melanoma 1 after injecting the compound intravenously for toxicity related death.", "assay_type": "functional, Mus musculus"}, "[30]": {"system": "P388", "experiment": "Compound was evaluated in vivo for antitumor activity after intraperitoneal administration against P388/L-PAM(14) for total dose at an optimal dose of 0.4 mg/kg/injection at 1,2,3,4 day schedule.", "assay_type": "functional, Mus musculus"}, "[31]": {"experiment": "Compound was evaluated in vivo for antitumor activity against colon adenocarcinoma 38 after injecting the compound intravenously for optimal dose", "assay_type": "functional, Mus musculus"}},
  "note": "Values joined by “and” are separate entries in the source; they are usually repeats but may differ in a detail not shown here. Equal values may be shown once.",
  "data": [
    {"compound": "CN(C)CCCNc1ncnc2c1C(=O)C(N1CC1)=C(N1CC1)C2=O", "values": [
      {"measurement": "Mortality", "setting": "[1]", "value": 24, "unit": "days"},
      {"measurement": "Change in body weight", "setting": "[2]", "value": "0.5 g mouse-1 and 1 g mouse-1"},
      {"measurement": "Total dose", "setting": "[3]", "value": "1.2 mg/kg and 0.6 mg/kg"},
      {"measurement": "Optimal dose", "setting": "[4]", "value": 0.75, "unit": "mg/kg"},
      {"measurement": "Survivors", "setting": "[5]", "value": 0},
      {"measurement": "ILS at 0.1 mg/kg", "setting": "[6]", "value": 27, "unit": "%"},
      {"measurement": "Survivors", "setting": "[7]", "value": 0},
      {"measurement": "Total dose", "setting": "[8]", "value": 0.4, "unit": "mg/kg"},
      {"measurement": "Survivors", "setting": "[9]", "value": 0},
      {"measurement": "ILS at 0.125 mg/kg", "setting": "[10]", "value": 18, "unit": "%"},
      {"measurement": "Optimal dose", "setting": "[11]", "value": "0.4 mg/kg and 0.2 mg/kg"},
      {"measurement": "Toxicity", "setting": "[12]", "value": 0},
      {"measurement": "Mortality", "setting": "[13]", "value": 14, "unit": "days"},
      {"measurement": "Survivors", "setting": "[14]", "value": 0},
      {"measurement": "ILS at 0.125 mg/kg", "setting": "[15]", "value": 10, "unit": "%"},
      {"measurement": "Survivors", "setting": "[16]", "value": 0},
      {"measurement": "Mortality", "setting": "[17]", "value": 16, "unit": "days"},
      {"measurement": "Median day of death", "setting": "[18]", "value": 13},
      {"measurement": "ILS at 0.5 mg/kg", "setting": "[19]", "value": 61, "unit": "%"},
      {"measurement": "Survivors", "setting": "[20]", "value": 0},
      {"measurement": "Tumor burden", "setting": "[21]", "value": 29},
      {"measurement": "Mortality", "setting": "[22]", "value": 22, "unit": "days"},
      {"measurement": "Toxicity", "setting": "[23]", "value": 0},
      {"measurement": "Mortality", "setting": "[24]", "value": 39, "unit": "days"},
      {"measurement": "Median day of death", "setting": "[25]", "value": 14},
      {"measurement": "Total dose", "setting": "[26]", "value": 1.08, "unit": "mg/kg"},
      {"measurement": "ILS at 0.5 mg/kg", "setting": "[27]", "value": 28, "unit": "%"},
      {"measurement": "Optimal dose", "setting": "[28]", "value": 2, "unit": "mg/kg"},
      {"measurement": "Toxicity", "setting": "[29]", "value": 0},
      {"measurement": "Total dose", "setting": "[30]", "value": 1.6, "unit": "mg/kg"},
      {"measurement": "Optimal dose", "setting": "[31]", "value": 0.25, "unit": "mg/kg"}
    ]}
  ]
}
